Data reported in publication PMC12738293 (Oncogene, 2025).
No end group written: not given here.

Assays:
Gemin4 [1] = assay: Co-IP, XLH-36/Gemin4; format: binding; details: endogenous interaction, Fig. 5E
Gemin4 [2] = assay: yeast two-hybrid assay; format: binding; details: DDO medium SD/Trp-/Leu-, TDO medium SD/Trp-/Leu-/HIS-
Human Gemin4 protein = biological target: T1, Human Gemin4 protein (Homo sapiens, UniProt P57678); assay: MicroScale thermophoresis; format: binding
T1 sequence (P57678 1-1058): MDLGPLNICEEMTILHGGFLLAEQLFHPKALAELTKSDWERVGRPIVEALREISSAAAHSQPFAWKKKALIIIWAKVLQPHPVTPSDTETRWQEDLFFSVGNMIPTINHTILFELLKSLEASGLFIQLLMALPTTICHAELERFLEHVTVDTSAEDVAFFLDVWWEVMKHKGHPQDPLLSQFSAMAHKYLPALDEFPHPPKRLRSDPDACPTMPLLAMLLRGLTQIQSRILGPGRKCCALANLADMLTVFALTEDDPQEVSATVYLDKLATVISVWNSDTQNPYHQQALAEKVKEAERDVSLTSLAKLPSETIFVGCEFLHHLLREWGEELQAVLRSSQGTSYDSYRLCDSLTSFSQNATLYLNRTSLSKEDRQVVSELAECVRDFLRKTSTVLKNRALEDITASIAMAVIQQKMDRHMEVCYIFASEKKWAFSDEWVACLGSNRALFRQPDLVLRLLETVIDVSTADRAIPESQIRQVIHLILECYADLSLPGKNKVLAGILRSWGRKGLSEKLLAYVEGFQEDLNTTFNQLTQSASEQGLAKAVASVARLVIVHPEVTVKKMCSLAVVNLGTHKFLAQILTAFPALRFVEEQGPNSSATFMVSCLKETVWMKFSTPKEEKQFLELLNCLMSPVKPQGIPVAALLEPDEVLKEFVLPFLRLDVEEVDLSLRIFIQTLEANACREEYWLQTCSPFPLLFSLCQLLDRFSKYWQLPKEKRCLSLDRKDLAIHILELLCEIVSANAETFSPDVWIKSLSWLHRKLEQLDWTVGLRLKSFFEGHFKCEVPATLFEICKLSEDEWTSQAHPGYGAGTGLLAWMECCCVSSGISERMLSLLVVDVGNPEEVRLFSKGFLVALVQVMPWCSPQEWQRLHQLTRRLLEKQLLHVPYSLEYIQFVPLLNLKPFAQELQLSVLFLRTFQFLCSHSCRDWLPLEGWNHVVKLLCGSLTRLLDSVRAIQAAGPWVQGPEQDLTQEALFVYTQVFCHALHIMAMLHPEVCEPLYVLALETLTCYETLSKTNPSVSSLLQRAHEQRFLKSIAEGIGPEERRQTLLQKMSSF
Outline: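 Human Gemin4 expressed in HEK293 cells and labelled with Cy5 through cysteine sulfhydryl groups. Binding of the test peptide to the labelled protein was measured by microscale thermophoresis, and affinity was derived with the instrument's affinity analysis tool.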

Gemin4 [3] = assay: Immunofluorescence co-staining XLH-36/Gemin4; format: cell-based; details: MDA-MB-231 cells, confocal immunofluorescence
Outline: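 Cells fixed 15 min at RT in β-galactosidase staining fixative, permeabilised with Triton X-100 for 15 min, blocked in 5% BSA for 30 min at RT. Primary antibody overnight at 4 °C, then secondary antibodies 2 h at RT in the dark. DAPI counterstain 10 min in the dark; imaged by fluorescence microscopy. PBS washes between steps.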

“MRQGPSTEVPGRAPRPRGPAASRADPSLRPEGGQDP [XLH-36]” was tested, and the “interaction with Gemin4” value (Gemin4 [1]) was “only Gemin4 was confirmed to interact with XLH-36”, the “direct interaction with Gemin4” value (Gemin4 [2]) was “supported the direct interaction between XLH-36 and Gemin4” and the Kd (Human Gemin4 protein) was 4.76 µM. The “IF interaction with Gemin4” value (Gemin4 [3]) was “XLH-36 indeed interacted with Gemin4”.
